In ChEMBL document CHEMBL1132187, “Synthesis, in vitro antiproliferative activity, and DNA-binding properties of hybrid molecules containing pyrrolo[2,1-c][1, 4]benzodiazepine and minor-groove-binding oligopyrrole carriers” (J Med Chem, 1999):

Assays:
Jurkat = assay: In vitro inhibition of Jurkat cell proliferation; type: functional, cell-based; settings: Homo sapiens
Summary of the method: (§1)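 Exponentially growing cells kept as stationary suspension in RPMI 1640 with 10% FCS, 2 mM L-glutamine, penicillin/streptomycin; exposed to a range of drug concentrations (DMSO stock 1 mg/mL, diluted just before addition) for 4 days; survivors counted by Coulter counter. IC50 vs untreated controls, duplicate cultures per concentration, experiments repeated at least twice, vehicle controls included.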

[1] = tested on: Human immunodeficiency virus 1; assay: Inhibitory concentration against HIV-1 LTR polymerase chain reaction product; type: functional
Summary of the method: (§2)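 Target DNA was 20 ng of preamplified, purified PCR product, preincubated 5 min at room temperature with increasing drug amounts, then PCR-amplified with Taq: 92 °C 1 min, 62 °C annealing 1 min, 72 °C 1 min. Products run on 2% agarose gels; IC50 is the concentration giving 50% inhibition of PCR product generation.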

[2] = Inhibitory concentration against human c-myc polymerase chain reaction product; type: functional; summary of the method: as §2
Nucleic Acid = assay: Inhibitory concentration against human estrogen receptor(ER) polymerase chain reaction product; type: nucleic-acid assay
Summary of the method: as §2, with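 “of pBLCAT8ERCAT1 plasmid,” for “of preamplified, purified PCR product,”, “min, 55” for “min, 62”, “of ER” for “of”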

K562 = assay: In vitro inhibition of K-562 cell proliferation; type: functional, cell-based; settings: Homo sapiens; summary of the method: as §1

| SMILES | IC50 (Jurkat) | IC50 [1] | IC50 [2] | IC50 (Nucleic Acid) | IC50 (K562) |
| --- | --- | --- | --- | --- | --- |
| COc1cc2c(cc1OCCC(=O)Nc1cc(C(=O)Nc3cc(C(=O)NCCC(=N)N)n(C)c3)n(C)c1)N=C[C@@H]1CCCN1C2=O | 50 µM | 0.8 µM | 6 µM | 2 µM | 6 µM |
| COc1cc2c(cc1OCCC(=O)Nc1cc(C(=O)NCCC(=N)N)n(C)c1)N=C[C@@H]1CCCN1C2=O | 80 µM | 1 µM | 4 µM | 3 µM | > 100 µM |
| COc1cc2c(cc1OC)C(=O)N1CCC[C@H]1C=N2 | 2.2 µM | – | – | – | 1 µM |
| Cn1cc(NC(=O)c2cc(NC(=O)c3cc(NC(=O)c4cc(N)cn4C)cn3C)cn2C)cc1C(=O)NCCC(=N)N | 25 µM | 20 µM | 12 µM | 0.5 µM | 12 µM |

More lines, in order of falling IC50 (Jurkat), values ahead:

| IC50 (Jurkat) | IC50 [1] | IC50 [2] | IC50 (Nucleic Acid) | IC50 (K562) | SMILES |
| --- | --- | --- | --- | --- | --- |
| 20 µM | 50 µM | 25 µM | 5 µM | 12 µM | Cn1cc(NC(=O)c2cc(NC(=O)c3cc(NC=O)cn3C)cn2C)cc1C(=O)NCCC(=N)N |
| 3 µM | > 250 µM | > 250 µM | > 250 µM | 1.5 µM | COC(=O)CCOc1cc2c(cc1OC)C(=O)N1CCC[C@H]1C=N2 |
| 0.8 µM | 2 µM | 2.5 µM | 0.8 µM | 0.7 µM | COc1cc2c(cc1OCCC(=O)Nc1cc(C(=O)Nc3cc(C(=O)Nc4cc(C(=O)NCCC(=N)N)n(C)c4)n(C)c3)n(C)c1)N=C[C@@H]1CCCN1C2=O |
| 0.07 µM | 2 µM | 2 µM | 0.2 µM | 0.04 µM | COc1cc2c(cc1OCCC(=O)Nc1cc(C(=O)Nc3cc(C(=O)Nc4cc(C(=O)Nc5cc(C(=O)NCCC(=N)N)n(C)c5)n(C)c4)n(C)c3)n(C)c1)N=C[C@@H]1CCCN1C2=O |
